The record followed here is paper PMC8131326 (The Journal of Biological Chemistry, 2021).

Experiment [1] deals with Kv current of LPS-activated Raw 264.7 cells. The experiment is described as follows: Kv currents of LPS-activated Raw 264.7 macrophages. The class given is cell-based, murine. In short, it runs like this:
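Raw 264.7 cells in DMEM/10% FBS at 37 °C, 5% CO2, LPS-activated. Whole-cell patch clamp at room temperature, held at −70 mV for 4 min to equilibrate, filtered at 2 kHz and digitized at 20 kHz, 80% series-resistance compensation. Currents compared before and after test compound or 100 nM MgTx, with amplitude taken at +40 mV. I–V curves used 150-ms steps from −50 to +40 mV, 10 mV increments, 2 s intervals. Mean ± SEM, at least four experiments.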

For experiment [2], the system named is Kv1.3 expression in Raw 264.7 cells. The experiment in a line: Kv1.3 channel mRNA and protein expression in LPS-activated Raw 264.7 cells. It counts as cell-based, murine. Conditions: 3 μM FS48, 100 nM MgTx, 100 ng/ml LPS. A digest of the protocol:
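Raw 264.7 cells activated with 100 ng/ml LPS and exposed to test compound (3 μM) or MgTx (100 nM) for 24 h. Kv1.3 mRNA: Trizol RNA extraction, SYBR qRT-PCR (95 °C 5 min; 40 cycles of 95 °C 15 s / 60 °C 45 s), normalized to GAPDH by 2−ΔΔCT, in triplicate. Kv1.3 protein: western blot with primary antibody 1:2000 overnight at 4 °C, HRP chemiluminescence, densitometry against GAPDH, in triplicate.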

Experiment [3] relates to NO production in Raw 264.7 cells. The experiment is described as follows: LPS-induced NO production and iNOS mRNA in Raw 264.7 cells. It counts as cell-based, murine. Conditions: 100 ng/ml LPS. A digest of the protocol:
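Nitrite: 5 × 10^4 Raw 264.7 cells/well grown overnight, then given test compound (0.1–10 μM) plus 100 ng/ml LPS (E. coli O55:B5) for 24 h; supernatant assayed by Griess reagent at 540 nm. MgTx 100 nM served as positive control; cells without compound and/or LPS as negative controls; repeated four times. iNOS mRNA: 3 μM compound plus LPS for 8 h, SYBR qRT-PCR normalized to GAPDH (2−ΔΔCT), fold change versus untreated, in triplicate.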

For experiment [4], the system named is carrageenan-induced paw edema in mice. The experiment is described as follows: Carrageenan-induced paw edema assay. It counts as in vivo, Kunming mice. Conditions: FS48 1.5 mg/kg. In short, it runs like this:
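Male and female Kunming mice, randomized into four groups of six. Test compound (1.5 mg/kg), saline or aspirin (5 mg/kg) given i.p. 1 h before intraplantar 1% carrageenan in saline (50 μl) into the right hind paw. Paw volume to the ankle measured by plethysmometer before injection and at 2–24 h; swelling taken as Δvolume. In a second set, paws were excised at 4 h for histology, cytokine and MPO assays. Mean ± SEM, n = 6.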
In general terms: The carrageenan paw model is a standard test of acute inflammation.

The subject of the next experiment is human Kv1.1. The experiment is described as follows: Whole-cell patch clamp, HEK 293T cells expressing Kv1.1. The class given is cell-based. Conditions: 0.2 mM TEA; n = 5. A digest of the protocol:
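HEK 293T cells carrying plasmids for human Kv1.1 plus EGFP. Whole-cell patch clamp at room temperature after holding at −70 mV for 4 min, filtered at 2 kHz and digitized at 20 kHz. Currents elicited by a +10 mV depolarization were compared before and after application of the test agent.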
(In patch-clamp work, channel activity is measured electrically.)

For the compound “MgTx: a highly specific Kv1.3 blocker, positive control (UniProtKB P40755) (TIINVKCTSPKQCLPPCKAQFGQSAGAKCMNGKCKCYPH; UniProt P40755 1-39, looked up)”, the “Kv currents at all test voltages (−50 to +40 mV)” value in experiment [1] (1 μM FS48 or 100 nM MgTx, LPS-activated Raw 264.7 cells, n = 4) is listed as “reduced markedly”. The “reduction of amplitude of Kv current of LPS-activated macrophages” value in experiment [1] (at +40 mV, 100 nM MgTx, 10 μM FS48) came to 59.45 ± 2.79%. In addition, the “Kv1.3 mRNA expression induced by LPS” value in experiment [2] (real-time PCR) was “greatly reduced”. Moreover, the “decrease of Kv1.3 protein expression induced by LPS” value in experiment [2] (24 h, western blot normalized to GAPDH) is listed as 76.15 ± 13.81%. For the same compound, in experiment [3] (10 μM FS48, 100 nM MgTx, 24 h, Griess reagent), the “inhibition of LPS-induced nitrite production” value is “about 37.65%”. Besides, in experiment [3] (exposure for 8 h, 3 μM FS48, qRT-PCR), the “LPS-induced increase of mRNA level of iNOS” value is given as “evidently inhibited”. Further, the “effect on the second phase of carrageenan-induced paw edema” value in experiment [4] (MgTx 0.4179 mg/kg, intraperitoneally 1 h before carrageenan) was “remarkable anti-inflammatory effects”.

For the compound `CC[N+](CC)(CC)CC` [TEA, tetraethylammonium], the “reduction of Kv1.1 current by TEA” value with human Kv1.1 was found to be 31.81 ± 1.98%.

On to `CC(=O)Oc1ccccc1C(=O)O` [aspirin], for which the “carrageenan-induced secretion of IL-1β, IL-6, and TNF-α in paw tissues” value in experiment [4] (aspirin 5 mg/kg i.p., 4 h after carrageenan) is “diminished”. Moreover, in experiment [4] (aspirin 5 mg/kg i.p., 4 h after carrageenan, HE stain), the “leukocyte infiltration in paw (histological analysis)” value is “obviously reduced”. Moreover, the “suppression of hind paw edema at 4 h versus model group” value in experiment [4] (aspirin 5 mg/kg, intraperitoneally 1 h before carrageenan (1%, 50 μl), 4 h, n = 6) is recorded as “approximately 44.79%”.
